Assay outcomes: PubChem, Johns Hopkins Ion Channel Center
Kir21 block: inhibitors of mouse Kir2.1 inward-rectifier potassium channel | HEK293-Kir2.1, FluxOR thallium flux fluorescence; stronger effect = lower value | B-score at 10 µM | 310,000 tested, 0.85% active | AID 1672, 2009;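 active means fluorescence ratio B-score at or below minus 3 SD of library scores, with starting-brightness B-score within 2 SD, cut at about -4.2 in these data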;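 further: channel flux triggered by added potassium and thallium sulfate stimulus; B-score of peak minus minimum fluorescence over baseline after thallium stimulus; more negative B-score means stronger Kir2.1 block with less thallium influx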
KCNK3 inh: human KCNK3 channel inhibitors, primary screen, CHO cells, FluxOR thallium flux, B-score; Potassium channel subfamily K member 3 (Homo sapiens), O14649; 340,000 tested, 0.84% active; FluxOR fluorescence; stronger effect = lower value; B-score at 10 µM;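 active means B-score under library mean minus 4 SD, starting fluorescence ratio at most library mean plus 5 SD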;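 further: more negative B-score means stronger inhibition of thallium flux through KCNK3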
KCNK9 inh: KCNK9 potassium channel inhibitors, primary screen, HEK293 cells, thallium flux; Potassium channel subfamily K member 9 (Homo sapiens), Q9NPC2; FluxOR thallium flux fluorescence; stronger effect = lower value; B-score at 10 µM; 310,000 tested, 1.2% active;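 active means ratio B-score over 3 SD below the library mean, with starting fluorescence within 5 SD of its mean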;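 further: negative B-score means less thallium flux so channel inhibition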
Target sequence (Q9NPC2 whole entry, looked up): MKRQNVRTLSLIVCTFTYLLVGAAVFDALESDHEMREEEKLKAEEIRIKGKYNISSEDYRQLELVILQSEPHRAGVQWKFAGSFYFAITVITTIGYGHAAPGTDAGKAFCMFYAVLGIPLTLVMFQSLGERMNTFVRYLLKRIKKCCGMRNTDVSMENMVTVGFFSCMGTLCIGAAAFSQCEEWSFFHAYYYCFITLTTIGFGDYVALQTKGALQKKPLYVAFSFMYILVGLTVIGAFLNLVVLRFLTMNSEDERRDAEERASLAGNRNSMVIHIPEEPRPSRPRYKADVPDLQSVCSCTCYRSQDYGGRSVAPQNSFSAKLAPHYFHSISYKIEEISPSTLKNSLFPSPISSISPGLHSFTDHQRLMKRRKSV
hERG rescue: hERG rescue from dofetilide block, primary screen, cell-based, CHO-hERG, FluxOR thallium flux, dofetilide IC70 | 310,000 tested, 0.51% active | activation (rescue from dofetilide block), less the hit threshold, % at 10 µM | AID 1511, 2009 | Voltage-gated inwardly rectifying potassium channel KCNH2 (Homo sapiens), Q12809 | dofetilide IC70 present;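 active means activation above the mean of controls blocked by dofetilide plus 5 SD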;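 further: thallium influx through hERG after potassium depolarization seen as dye fluorescence rise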
KCNQ1 inh: inhibitors of human KCNQ1 channel, primary screen, cell-based, thallium flux, high-throughput. 310,000 tested, 1.3% active. B-score at 10 µM. CHO-K1 KCNQ1, FluxOR thallium flux fluorescence; stronger effect = higher value. AID 2642, 2010. Potassium voltage-gated channel subfamily KQT member 1 (Homo sapiens), P51787;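 active means compounds whose thallium flux B-score, printed positive for inhibition, exceeds three library SD while starting fluorescence stays within three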;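 further: channel opened by potassium depolarization with thallium stimulus after 20 min compound exposure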
KCNQ1 act: potentiators or activators of KCNQ1 channel, primary screen, cell-based, thallium flux, high-throughput; Potassium voltage-gated channel subfamily KQT member 1 (Homo sapiens), P51787; CHO-K1 KCNQ1, thallium flux FluxOR fluorescence; stronger effect = higher value; B-score at 10 µM; 310,000 tested, 0.35% active;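 active means fluorescence ratio B-score, a plate-corrected score, at least three library SD, with initial intensity B-score within 5 SD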
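Assay system: CHO-K1 cells stably expressing KCNQ1; Medium: assay buffer with matched DMSO; Also added: K+/Tl+ depolarizing stimulus; Dosing: single dose; Timing: dye 90 min, compound 20 min, room temperature; Measured by: kinetic FluxOR thallium fluorescence, 10-s 1-Hz baseline, 110-s post-stimulus read; Read-out: peak-minus-minimum fluorescence over initial fluorescence, negative-control normalized, B-scored.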
Each line names hits and unclear results; the compound was inactive in the other large screens. Most compounds without a hit are left out; they make up all but 3.7% or so of the library.

CCc1nccn1S(=O)(=O)c1ccccc1[N+](=O)[O-]	none
CC(=CC(=O)c1ccccc1)c1ccccc1	none (no result: Kir21 block, KCNK9 inh, hERG rescue, KCNQ1 inh, KCNQ1 act)
CN(C(=O)CCn1c(=S)oc2ccccc21)c1ccc(F)cc1	Kir21 block -5.6
COCc1cc(N2CCOCC2)nc(-c2ccccc2)n1	none
Cc1ccc(C)c(N2CCN(c3ncccc3[N+](=O)[O-])CC2)c1	KCNK9 inh -6.6
CCCN(CC(=O)Nc1ccc(F)c(F)c1F)C(=O)C1=COCCO1	none
O=C1NC(c2cccc(Cl)c2)Oc2ccccc21 (stereo unspecified)	hERG rescue 6.3
Cc1ccc(C)c(S(=O)(=O)C(C#N)c2nc3ccccc3nc2N2CCCC2)c1 (stereo unspecified)	KCNK9 inh -8.1
CCOC(=O)C1=C(C)N=c2s/c(=C\c3cccc(OCC(=O)O)c3)c(=O)n2C1c1ccccc1 (stereo unspecified)	none
CC1CC2(CCCCC2)Nc2ccc3ccccc3c21 (stereo unspecified)	none
COc1ccc(N=C2S/C(=C\c3ccc(Cl)c([N+](=O)[O-])c3)C(=O)N2CCN(C)C)cc1	KCNQ1 inh 10
Cc1ccc(NC(=O)C(=O)NNC(=O)c2ccccc2C)cc1Cl	hERG rescue 46, KCNQ1 act 41
CC(C)C[C@H]1CN=C(Nc2ccccc2)N1CCCC1CCCC1	Kir21 block -4.62
CCOC(O)[C@H]1N[C@@H](c2ccc(Cl)cc2)[C@@H]([N+](=O)[O-])[C@@H]1c1ccccc1 (stereo partly specified)	KCNK9 inh -7.1
COc1cc(/C=C(/C#N)C(=O)Nc2ccccc2)c(Br)cc1OCc1ccc(C(=O)O)cc1	none
O=C(NCc1ccncc1)Nc1cccc(Cl)c1	none
CCn1ncc(Cl)c1C(=O)NC(=S)Nc1c(C)cc(C)cc1[N+](=O)[O-]	hERG rescue 5.8
CN(CCC#N)C(=O)COC(=O)c1c2c(nc3ccccc13)/C(=C\c1ccco1)CC2	KCNK3 inh -8.9 (no result: Kir21 block, KCNK9 inh, hERG rescue, KCNQ1 inh, KCNQ1 act)
O=C(NCc1ccccc1Cl)C1CCC(CNc2nc(=S)[nH]c3ccccc23)CC1 (stereo unspecified)	hERG rescue 5.6
Nc1ccc(Oc2ccc3nc(-c4ccccc4)c(-c4ccccc4)nc3c2)cc1	none
S=C(NCCC(c1ccccc1)c1ccccc1)Nc1ccccc1Cl	KCNQ1 inh 12
COC(=O)c1ccccc1NC(=O)Cn1cnc2c(cnn2-c2ccccc2)c1=O	hERG rescue 4.8
O=C(N/N=C/c1cc(Cl)cc(Cl)c1O)c1ccncc1	KCNQ1 inh 7
Cc1ccc(C)c(Cn2c(O)c(N=NC(=S)Nc3ccccc3F)c3ccccc32)c1	hERG rescue 4.7
O=c1cnc2ccccc2n1Cc1ccccc1C(F)(F)F	none
Cc1nn(Cc2ccc(C(=O)NC(C)(C)C)o2)c(C)c1Br	none
FC(F)Sc1nc(-c2ccccc2)c(-c2ccccc2)n1C(F)F	KCNQ1 inh 9
CN(CC(=O)Nc1ccccc1Cl)C(=O)COC(=O)CN1C(=O)NC2(CCCC2)C1=O	none
Cc1ccc(NC(=O)CSCC(=O)Nc2cc(Cl)ccc2N2CCN(C)CC2)cc1	Kir21 block -5.2
COc1ccccc1-n1c(C)nc(=O)c(-c2ccccc2)c1C	hERG rescue 5.3
CCC(NC(=S)NC1CCCCC1)c1ccc(C(C)C)cc1 (stereo unspecified)	KCNQ1 inh 10
CC(=O)c1ccc(C(=O)N2CCC(n3nccc3NC(=O)C3CC3)CC2)cc1	none
O=C(NC1CCCCCC1)c1ccc(Br)o1	none
Cc1cc2c(cc1C)CSC(c1ccccc1OC(=O)C(C)(C)C)SC2	KCNQ1 inh 6
COC(=O)c1cc(=O)n(Cc2ccc(F)cc2)c(=Nc2ccccc2)s1	KCNQ1 inh 6
Cc1ccc([N+](=O)[O-])cc1NC(=O)c1ccc(C(C)(C)C)cc1	KCNQ1 inh 9
CCCCn1c(-c2ccccc2C)nc2cc3[nH]c(=O)c(C(C)C)nc3cc21	KCNK9 inh -8.09
CCCCNC(=O)CCc1c(C)nc2nc(-c3cc(OC)cc(OC)c3)nn2c1C	none
C[C@H](NC(=O)c1ccccc1Cl)C(=O)NCc1cccs1	none
COC(=O)c1ccccc1S(=O)(=O)N1CCC(NC(=O)C(Cc2cccc(OC)c2OC)NC(C)=O)CC1 (stereo unspecified)	none
O=C(O/N=C1\CCS(=O)(=O)c2sccc21)C1CC1	hERG rescue 5.0
Cn1cc([N+](=O)[O-])c(C(=O)N/N=C/c2ccccc2)n1	hERG rescue 4.7
c1ccc(Cn2nnc3c(N4CCN(Cc5ccc6c(c5)OCO6)CC4)ncnc32)cc1	none
Cn1c(SCC(=O)N2CCOCC2)nc2cccnc21	hERG rescue 4.8
Cc1ccc(S(=O)(=O)/N=C2/NC(=O)/C(=C/c3ccncc3)S2)cc1	none (no result: KCNK3 inh)
O=C(CSc1ccc([N+](=O)[O-])cc1)c1ccccc1	none (no result: Kir21 block, KCNK9 inh, hERG rescue, KCNQ1 inh, KCNQ1 act)
Cc1cc([N+](=O)[O-])ccc1NC(=S)NC(=O)C(c1ccccc1)c1ccccc1	KCNQ1 inh 7
O=C(CSc1nccc(-c2cccs2)n1)Nc1cccc(Cl)c1	none
Cc1cn2c(nc1=O)OC1C(O)C(COC(=O)c3ccccc3)OC12 (stereo unspecified)	hERG rescue 5.0
CCOc1ccccc1NC(=O)C(NCCN(C)C)c1ccccc1 (stereo unspecified)	none
CCS(=O)(=O)c1nc(S(=O)(=O)c2ccc(Cl)cc2)c(NCCN2CCOCC2)s1	none
CCC1CCCCN1S(=O)(=O)c1ccccc1[N+](=O)[O-] (stereo unspecified)	Kir21 block -4.33
COc1cccc(CN(CC(=O)NC2CCCC2)C(=O)Cn2nnc(-c3cccs3)n2)c1	hERG rescue 32.4
CCCCn1c(N)c(N(CCOC)C(=O)c2cc(S(=O)(=O)N3CCOCC3)ccc2Cl)c(=O)[nH]c1=O	none (no result: Kir21 block, KCNK9 inh, hERG rescue, KCNQ1 inh, KCNQ1 act)
Cn1c2ccccc2c(=O)c2cc(C#Cc3cccc(N)c3)ccc21	none (no result: Kir21 block, KCNK9 inh, hERG rescue, KCNQ1 inh, KCNQ1 act)
c1ccc(Nc2nc(N3CCCCC3)nc(N3CCCCC3)n2)cc1	KCNQ1 inh 9
COc1ccc(CCC(=O)NNC(=O)c2ccccn2)cc1OC	none (no result: Kir21 block, KCNK9 inh, hERG rescue, KCNQ1 inh, KCNQ1 act)
O=C1CCC([N+](=O)[O-])C(C2CC=CCC2)N1 (stereo unspecified)	none
CC1=C(C(=O)OCCc2ccccc2)C(c2ccsc2)NC(=O)N1C (stereo unspecified)	Kir21 block -5.6
C=CCc1ccc(OCC(O)CN2CCC(Cc3ccccc3)CC2)c(OC)c1 (stereo unspecified)	none
CCN1CC=C2C(C#N)=C(N)C(C#N)(C#N)C(c3cc(Cl)ccc3Cl)C2C1 (stereo unspecified)	KCNK3 inh -10, KCNQ1 inh 12
Cc1ccc(S(=O)(=O)CC(O)COc2ccc(F)cc2Cl)c(C)c1 (stereo unspecified)	Kir21 block -6.11
COc1ccc(CNc2nc3ccccc3n2CCN2CCCCC2)cc1	none
